Results published in ChEMBL document CHEMBL3244161, “Azabicycloalkanes as analgetics. 3. Structure-activity relationships of 1-phenyl-6-azabicyclo[3.2.1]octanes and absolute stereochemistry of (+)-1-(3-hydroxyphenyl)-6-methyl-6-azabicyclo[3.2.1]octane and its 7-endo-methyl derivative” (J Med Chem, 1977).
Calls of active or inactive are those of the source. The rule behind the calls is not given here.

Columns and labels:
[1] = Acute toxicity in sc dosed mouse; type: organism-based; settings: in vivo
Mus musculus [2] = assay: Analgesic activity in sc dosed mouse assessed as inhibition of AcOH-induced writhing; type: functional; settings: Mus musculus, sc; read-out: ED50
Mus musculus [3] = assay: Analgesic activity in sc dosed mouse by hot-plate method; type: functional; settings: Mus musculus, sc; read-out: ED50
Rhesus monkey [4] = assay: Suppression of abstinence syndrome in morphine-dependent rhesus monkey up to 16 mg/kg; type: functional, organism-based; set-up: dose 16 mg/kg; settings: Macaca mulatta
Rhesus monkey [5] = assay: Narcotic antagonist activity in morphine-dependent rhesus monkey assessed as mild to severe abstinence at 2 mg/kg; type: functional, organism-based; set-up: dose 2 mg/kg; settings: Macaca mulatta
Summary of the method: (§1)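 Compound given to nonwithdrawn morphine-dependent monkeys; scored as precipitation of abstinence syndrome, with severity graded from mild to severe over the stated dose range.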

Rhesus monkey [6] = assay: Suppression of abstinence syndrome in morphine-dependent rhesus monkey at 1 mg/kg; type: functional, organism-based; set-up: dose 1 mg/kg; settings: Macaca mulatta
Rhesus monkey [7] = assay: Narcotic antagonist activity in morphine-dependent rhesus monkey assessed as mild to severe abstinence at 2 to 8 mg/kg; type: functional, organism-based; settings: Macaca mulatta; summary of the method: as §1
Rhesus monkey [8] = assay: Narcotic antagonist activity in morphine-dependent rhesus monkey assessed as mild to severe abstinence at 1 to 8 mg/kg; type: functional, organism-based; settings: Macaca mulatta; summary of the method: as §1
Mus musculus [9] = assay: Analgesic activity in mouse assessed as inhibition of AcOH-induced writhing up to 22.5 mg/kg, sc; type: functional, organism-based; set-up: dose 22.5 mg/kg
Rhesus monkey [10] = assay: Suppression of abstinence syndrome in morphine-dependent rhesus monkey at 5 mg/kg; type: functional, organism-based; set-up: dose 5 mg/kg; settings: Macaca mulatta
Oryctolagus cuniculus [11] = assay: Narcotic antagonist activity in rabbit assessed as inhibition of morphine-induced respiratory depression at 5 mg/kg, iv; type: functional
Summary of the method: (§2)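 Rabbits given test compound iv; read-out is antagonism of morphine-induced respiratory depression; expressed as AD50 in mg/kg or as % antagonism at a fixed dose.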

Rhesus monkey [12] = assay: Narcotic antagonist activity in morphine-dependent rhesus monkey assessed as mild to severe abstinence at 2.5 to 20 mg/kg; type: functional, organism-based; settings: Macaca mulatta; summary of the method: as §1
Mus musculus [13] = assay: Analgesic activity in mouse by hot-plate method up to 100 mg/kg, sc; type: functional, organism-based; set-up: dose 100 mg/kg
Rhesus monkey [14] = assay: Narcotic antagonist activity in morphine-dependent rhesus monkey assessed as precipitation of abstinence up to 8 mg/kg; type: functional, organism-based; set-up: dose 8 mg/kg; settings: Macaca mulatta; summary of the method: as §1
Rhesus monkey [15] = assay: Suppression of abstinence syndrome in morphine-dependent rhesus monkey at 8 mg/kg; type: functional, organism-based; set-up: dose 8 mg/kg; settings: Macaca mulatta
Oryctolagus cuniculus [16] = assay: Narcotic antagonist activity in iv dosed rabbit assessed as inhibition of morphine-induced respiratory depression; type: functional; summary of the method: as §2
Mus musculus [17] = assay: Analgesic activity in sc dosed mouse assessed as time duration of activity by hot-plate method; type: functional
Rhesus monkey [18] = assay: Suppression of abstinence syndrome in morphine-dependent rhesus monkey at 1.5 mg/kg; type: functional, organism-based; set-up: dose 1.5 mg/kg; settings: Macaca mulatta
Rhesus monkey [19] = assay: Narcotic antagonist activity in morphine-dependent rhesus monkey assessed as moderate to severe abstinence at 1.5 to 12 mg/kg; type: functional, organism-based; settings: Macaca mulatta; summary of the method: as §1
Rhesus monkey [20] = assay: Suppression of abstinence syndrome in morphine-dependent rhesus monkey up to 6 mg/kg; type: functional, organism-based; set-up: dose 6 mg/kg; settings: Macaca mulatta
Oryctolagus cuniculus [21] = assay: Narcotic antagonist activity in rabbit assessed as inhibition of morphine-induced respiratory depression up to 1 mg/kg, iv; type: functional, organism-based; set-up: dose 1 mg/kg; summary of the method: as §2
Rhesus monkey [22] = assay: Narcotic antagonist activity in morphine-dependent rhesus monkey assessed as mild to moderate abstinence at 3 to 12 mg/kg; type: functional, organism-based; settings: Macaca mulatta; summary of the method: as §1
Rhesus monkey [23] = assay: Suppression of abstinence syndrome in morphine-dependent rhesus monkey at 6 mg/kg; type: functional, organism-based; set-up: dose 6 mg/kg; settings: Macaca mulatta
Rhesus monkey [24] = assay: Suppression of abstinence syndrome in morphine-dependent rhesus monkey up to 8 mg/kg; type: functional, organism-based; set-up: dose 8 mg/kg; settings: Macaca mulatta

SMILES | LD50 [1] | ED50 (Mus musculus [2]) | ED50 (Mus musculus [3]) | AD50 (Oryctolagus cuniculus [16]) | Time (Mus musculus [17]) | other results
COc1cccc(C23CCCC(C2)N(CCCC(=O)c2ccc(F)cc2)C3)c1.Cl (racemic) | > 225 mg/kg | 3 mg/kg | 4.2 mg/kg |  |  | Activity (Rhesus monkey [4]): inactive; Activity (Rhesus monkey [5]): inactive
CC1N(C)C2CCCC1(c1cccc(O)c1)C2 (racemic; 8) |  |  |  |  |  | Activity (Rhesus monkey [6]): inactive; Activity (Rhesus monkey [7]): Active
CC(=O)Oc1cccc(C23CCCC(C2)N(C)C3C)c1 (single isomer, unassigned; (+)) |  |  |  |  |  | Activity (Rhesus monkey [6]): inactive; Activity (Rhesus monkey [8]): Active
Br.C[C@@H]1N(C)[C@@H]2CCC[C@@]1(c1cccc(O)c1)C2 | 82.7 mg/kg |  |  |  |  | Activity (Mus musculus [9]): inactive; Activity (Rhesus monkey [10]): inactive; inhibition in vivo at 5 mg/kg (Oryctolagus cuniculus [11]): 48%; Activity (Rhesus monkey [12]): Active; Activity (Mus musculus [13]): inactive
CN1CC2(c3cccc(O)c3)CCCC1C2 (racemic) | 133 mg/kg | 12.3 mg/kg | 14.3 mg/kg | 3.1 mg/kg | 137 min | Activity (Rhesus monkey [14]): inactive; Activity (Rhesus monkey [15]): inactive
Br.C[C@H]1N(C)[C@H]2CCC[C@]1(c1cccc(O)c1)C2 | 123 mg/kg | 1.2 mg/kg | 2.9 mg/kg |  | 148.6 min | Activity (Rhesus monkey [18]): inactive; inhibition in vivo at 5 mg/kg (Oryctolagus cuniculus [11]): 42%; Activity (Rhesus monkey [19]): Active
CC1N(CCc2ccccc2)C2CCCC1(c1cccc(O)c1)C2.Cl (racemic) | 27.6 mg/kg | 0.61 mg/kg | 0.3 mg/kg |  |  | Activity (Rhesus monkey [20]): inactive; inhibition (Oryctolagus cuniculus [21]): inactive
CN1C[C@]2(c3cccc(O)c3)CCC[C@H]1C2 | 90.7 mg/kg | 3.7 mg/kg | 3.6 mg/kg | 4.1 mg/kg | 140 min | Activity (Rhesus monkey [22]): Active; Activity (Rhesus monkey [23]): inactive
CC1N(CC2CC2)C2CCCC1(c1cccc(O)c1)C2.Cl (racemic) | 59.8 mg/kg | 2.2 mg/kg | 5.8 mg/kg | 0.1 mg/kg |  | Activity (Rhesus monkey [24]): inactive
